Data from ChEMBL document CHEMBL3576776, “3-Nitroasterric Acid Derivatives from an Antarctic Sponge-Derived Pseudogymnoascus sp. Fungus” (2015).

What was measured:
Assay type in all cases: functional
Escherichia coli = assay: Antibacterial activity against Escherichia coli MB2884
Procedure, shortened: (§1)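 Compounds serially diluted twofold in DMSO to give 10 concentrations starting at 64 μg/mL; bacterial and fungal strains exposed by previously described methods. MIC taken as lowest concentration inhibiting ≥95% of growth after overnight incubation. Data processed to give MIC; assay robustness RZ′ factor 0.89–0.97 across experiments.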

Staphylococcus aureus [1] = assay: Antibacterial activity against methicillin-resistant Staphylococcus aureus MB5393
Procedure, shortened: (§2)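 Compounds twofold serially diluted in DMSO, 10 concentrations starting at 64 μg/mL. Growth inhibition read after overnight incubation. MIC taken as the lowest concentration inhibiting ≥95% of growth. Assay robustness RZ′ factor 0.89–0.97.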

Aspergillus fumigatus = assay: Antifungal activity against Aspergillus fumigatus ATCC46645; procedure, shortened: as §1
Staphylococcus aureus [2] = assay: Antibacterial activity against methicillin-sensitive Staphylococcus aureus EPI167; procedure, shortened: as §2
Candida albicans [3] = assay: Antifungal activity against Candida albicans ATCC64124; procedure, shortened: as §1
Acinetobacter baumannii = assay: Antibacterial activity against Acinetobacter baumannii CL 5973; procedure, shortened: as §1
Pseudomonas aeruginosa = assay: Antibacterial activity against Pseudomonas aeruginosa PAO1; procedure, shortened: as §1
Candida albicans [4] = assay: Antifungal activity against Candida albicans MY1055; procedure, shortened: as §1

Measured: MIC95

COC(=O)c1c(Oc2cc(C)cc(O)c2C(=O)OCC(C)C(=O)OC)c(OC)cc(O)c1[N+](=O)[O-] (configuration not stated)
> 64 µg/mL: Escherichia coli | Staphylococcus aureus [1] | Aspergillus fumigatus | Staphylococcus aureus [2] | Candida albicans [3] | Acinetobacter baumannii | Pseudomonas aeruginosa | Candida albicans [4]

COC(=O)c1c(Oc2cc(C)cc(O)c2C(=O)OCC(C)C(=O)O)c(OC)cc(O)c1[N+](=O)[O-] (configuration not stated)
> 64 µg/mL: Escherichia coli | Staphylococcus aureus [1] | Aspergillus fumigatus | Staphylococcus aureus [2] | Candida albicans [3] | Acinetobacter baumannii | Pseudomonas aeruginosa | Candida albicans [4]

COC(=O)c1c(Oc2cc(C)cc(O)c2C(=O)OC(C)C(=O)O)c(OC)cc(O)c1[N+](=O)[O-] (configuration not stated)
> 64 µg/mL: Escherichia coli | Staphylococcus aureus [1] | Aspergillus fumigatus | Staphylococcus aureus [2] | Candida albicans [3] | Acinetobacter baumannii | Pseudomonas aeruginosa | Candida albicans [4]

COC(=O)c1c(Oc2cc(C)cc(O)c2C(=O)O)c(OC)cc(O)c1[N+](=O)[O-]
> 64 µg/mL: Escherichia coli | Staphylococcus aureus [1] | Aspergillus fumigatus | Staphylococcus aureus [2] | Candida albicans [3] | Acinetobacter baumannii | Pseudomonas aeruginosa | Candida albicans [4]
